What was measured:
[1] = molecular target: 5-hydroxytryptamine receptor 6 (Homo sapiens, UniProt P50406); assay: Binding affinity against human 5-hydroxytryptamine 6 receptor
D(2) dopamine receptor = D(2) dopamine receptor (Homo sapiens, UniProt P14416); assay: Compound was evaluated for binding affinity against Dopamine receptor D2 in CHO cells using [125I]iodosulpiride as the radioligand; assay type: cell-based
How it was run: (§1)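 Radioligand binding to human cloned receptors: 5-HT1A in HEK 293 cells with [3H]-8-OH-DPAT; 5-HT1B and 5-HT1E in CHO cells with [3H]-5-HT; 5-HT2B in HEK 293 cells with [3H]-5-HT; D2 and D3 in CHO cells with [125I]-iodosulpride. Values are the mean of at least two determinations, each within 0.2 log unit of the mean.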

[2] = molecular target: T1, 5-hydroxytryptamine receptor 1F (Homo sapiens, UniProt P30939); assay: Compound was evaluated for binding affinity against human cloned 5-hydroxytryptamine 1F receptor in CHO cells using [3H]-5-HT as the radioligand; assay type: cell-based
T1 sequence (P30939 whole entry): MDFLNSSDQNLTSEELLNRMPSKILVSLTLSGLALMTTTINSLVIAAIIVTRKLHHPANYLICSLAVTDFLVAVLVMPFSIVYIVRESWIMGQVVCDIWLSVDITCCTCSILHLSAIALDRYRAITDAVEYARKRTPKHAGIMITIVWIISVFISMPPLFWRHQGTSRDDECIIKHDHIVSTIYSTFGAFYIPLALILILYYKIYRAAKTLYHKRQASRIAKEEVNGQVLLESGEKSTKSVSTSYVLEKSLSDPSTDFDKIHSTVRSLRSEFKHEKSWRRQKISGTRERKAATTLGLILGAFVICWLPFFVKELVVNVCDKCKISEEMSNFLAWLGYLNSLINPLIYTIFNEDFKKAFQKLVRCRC

[3] = molecular target: T2, Alpha-1B adrenergic receptor (Homo sapiens, UniProt P35368); assay: Compound was evaluated for binding affinity against Alpha-1B adrenergic receptor
T2 sequence (P35368 whole entry): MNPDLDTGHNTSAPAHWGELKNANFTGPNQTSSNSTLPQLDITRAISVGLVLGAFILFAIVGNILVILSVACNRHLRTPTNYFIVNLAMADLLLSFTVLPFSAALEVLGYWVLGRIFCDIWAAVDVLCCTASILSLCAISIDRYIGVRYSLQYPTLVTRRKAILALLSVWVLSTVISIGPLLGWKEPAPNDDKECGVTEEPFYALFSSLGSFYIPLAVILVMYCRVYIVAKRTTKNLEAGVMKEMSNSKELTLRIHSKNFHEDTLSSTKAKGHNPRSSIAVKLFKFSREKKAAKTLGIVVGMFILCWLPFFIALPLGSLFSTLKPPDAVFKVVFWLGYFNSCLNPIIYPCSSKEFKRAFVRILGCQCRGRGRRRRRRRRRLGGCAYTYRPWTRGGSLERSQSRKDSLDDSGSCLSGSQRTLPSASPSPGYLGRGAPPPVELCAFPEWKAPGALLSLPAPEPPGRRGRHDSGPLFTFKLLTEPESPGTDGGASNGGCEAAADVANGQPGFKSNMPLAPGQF

[4] = molecular target: 5-hydroxytryptamine receptor 4 (Homo sapiens, UniProt Q13639); assay: Compound was evaluated for the binding affinity against human cloned 5-hydroxytryptamine 4 receptor in HeLa cells using [3H]-LSD as the radioligand; assay type: cell-based
Rattus norvegicus = organism: Rattus norvegicus; assay: Blood: Brain distribution ratio is determined in rat; assay type: ADME, organism-based
How it was run: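 Rats received iv infusion for 8 h, and the brain:blood ratio was taken at steady state.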

[5] = molecular target: T3, 5-hydroxytryptamine receptor 2C (Homo sapiens, UniProt P28335); assay: Compound was evaluated for binding affinity against human cloned 5-hydroxytryptamine 2C receptor in HEK 293 cells using [3H]mesulergine as the radioligand; assay type: cell-based, HEK293
T3 sequence (P28335 whole entry): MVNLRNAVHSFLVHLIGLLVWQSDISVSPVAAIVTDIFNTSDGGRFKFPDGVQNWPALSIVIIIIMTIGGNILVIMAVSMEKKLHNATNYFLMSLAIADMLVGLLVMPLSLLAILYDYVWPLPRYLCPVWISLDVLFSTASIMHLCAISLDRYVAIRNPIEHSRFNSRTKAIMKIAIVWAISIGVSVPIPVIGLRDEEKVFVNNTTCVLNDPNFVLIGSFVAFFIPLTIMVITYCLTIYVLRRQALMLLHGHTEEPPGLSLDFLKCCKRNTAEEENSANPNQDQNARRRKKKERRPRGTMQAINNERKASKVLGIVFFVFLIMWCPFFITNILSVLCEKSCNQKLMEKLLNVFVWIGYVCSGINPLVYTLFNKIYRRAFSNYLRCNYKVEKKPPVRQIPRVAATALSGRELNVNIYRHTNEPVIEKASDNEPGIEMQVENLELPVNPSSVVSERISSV

D(3) dopamine receptor = D(3) dopamine receptor (Homo sapiens, UniProt P35462); assay: Compound was evaluated for binding affinity against Dopamine receptor D3 in CHO cells using [125I]iodosulpiride as the radioligand; assay type: cell-based; how it was run: as §1
[6] = Plasma Clearance measured at steady-state following iv infusion at 0.6 mg/kg/h in rats; assay type: ADME, organism-based; parameters: route intravenous; settings: rat, 0.6 mg/kg/h infusion
[7] = molecular target: 5-hydroxytryptamine receptor 1B (Homo sapiens, UniProt P28222); assay: Compound was evaluated for binding affinity against human cloned 5-hydroxytryptamine 1B receptor in CHO cells using [3H]5-HT as the radioligand; assay type: cell-based; how it was run: as §1
[8] = molecular target: 5-hydroxytryptamine receptor 1D (Homo sapiens, UniProt P28221); assay: Compound was evaluated for binding affinity against human cloned 5-hydroxytryptamine 1D receptor in CHO cells using [3H]5-HT as the radioligand; assay type: cell-based
[9] = molecular target: 5-hydroxytryptamine receptor 2B (Homo sapiens, UniProt P41595); assay: Compound was evaluated for binding affinity against human cloned 5-HT2B receptor in HEK 293 cells using [3H]5-HT as the radioligand; assay type: cell-based, HEK293; how it was run: as §1
[10] = molecular target: 5-hydroxytryptamine receptor 2A (Homo sapiens, UniProt P28223); assay: Compound was evaluated for binding affinity against human cloned 5-hydroxytryptamine 2A receptor in HEK 293 cells using [3H]ketanserin as the radioligand; assay type: cell-based, HEK293
[11] = molecular target: T4, 5-hydroxytryptamine receptor 1A (Homo sapiens, UniProt P08908); assay: Compound was evaluated for binding affinity against human cloned 5-hydroxytryptamine 1A receptor in HEK 293 cells using [3H]8-OH-DPAT as the radioligand; assay type: cell-based, HEK293; how it was run: as §1
T4 sequence (P08908 whole entry): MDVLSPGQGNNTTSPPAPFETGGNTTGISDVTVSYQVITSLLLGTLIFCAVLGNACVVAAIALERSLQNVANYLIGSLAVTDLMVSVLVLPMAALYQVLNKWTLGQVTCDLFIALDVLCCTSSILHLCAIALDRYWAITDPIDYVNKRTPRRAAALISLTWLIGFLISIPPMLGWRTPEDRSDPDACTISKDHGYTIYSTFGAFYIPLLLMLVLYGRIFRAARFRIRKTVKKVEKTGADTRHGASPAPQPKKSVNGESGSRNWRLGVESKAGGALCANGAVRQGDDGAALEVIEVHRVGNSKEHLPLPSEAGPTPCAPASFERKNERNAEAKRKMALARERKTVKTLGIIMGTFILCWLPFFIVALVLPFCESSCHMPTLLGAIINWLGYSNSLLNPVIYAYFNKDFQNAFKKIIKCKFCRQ

[12] = molecular target: 5-hydroxytryptamine receptor 1E (Homo sapiens, UniProt P28566); assay: Compound was evaluated for binding affinity against human cloned 5-hydroxytryptamine 1E receptor in CHO cells using [3H]5-HT as the radioligand; assay type: cell-based; how it was run: as §1
[13] = Bioavailability in rat (dose 3 mg/kg in 1% methylcellulose ); assay type: ADME, organism-based; settings: in vivo
How it was run: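 Oral suspension dose of 3 mg/kg in 1% methylcellulose (v/v) aq to rats (n=3). Blood levels were measured by LC/MS/MS to derive AUC/dose and bioavailability.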

5-hydroxytryptamine receptor 6, sequence (P50406 whole entry): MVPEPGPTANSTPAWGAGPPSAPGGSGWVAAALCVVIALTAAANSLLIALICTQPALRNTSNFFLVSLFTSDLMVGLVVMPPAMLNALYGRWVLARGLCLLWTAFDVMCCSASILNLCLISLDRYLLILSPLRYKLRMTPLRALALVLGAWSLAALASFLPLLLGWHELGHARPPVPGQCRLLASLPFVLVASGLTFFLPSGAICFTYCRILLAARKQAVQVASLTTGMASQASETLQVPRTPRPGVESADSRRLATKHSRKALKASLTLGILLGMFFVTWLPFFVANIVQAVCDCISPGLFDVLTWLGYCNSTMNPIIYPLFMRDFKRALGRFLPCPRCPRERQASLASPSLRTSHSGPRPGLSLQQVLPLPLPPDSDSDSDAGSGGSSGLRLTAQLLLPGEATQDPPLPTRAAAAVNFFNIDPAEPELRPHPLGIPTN
D(2) dopamine receptor, sequence (P14416 whole entry): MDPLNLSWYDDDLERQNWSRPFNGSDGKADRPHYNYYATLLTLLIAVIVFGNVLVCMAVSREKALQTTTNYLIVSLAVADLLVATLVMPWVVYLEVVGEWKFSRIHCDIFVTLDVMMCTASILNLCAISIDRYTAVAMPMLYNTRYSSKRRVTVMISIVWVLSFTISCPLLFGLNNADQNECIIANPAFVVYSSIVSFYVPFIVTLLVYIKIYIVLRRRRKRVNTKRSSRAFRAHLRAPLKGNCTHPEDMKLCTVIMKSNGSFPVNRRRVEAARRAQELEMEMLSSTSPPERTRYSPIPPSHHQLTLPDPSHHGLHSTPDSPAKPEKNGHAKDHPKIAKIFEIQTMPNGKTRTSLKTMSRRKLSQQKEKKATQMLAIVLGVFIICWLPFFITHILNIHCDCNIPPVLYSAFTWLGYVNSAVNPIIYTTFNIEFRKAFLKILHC
5-hydroxytryptamine receptor 1B, sequence (P28222 whole entry): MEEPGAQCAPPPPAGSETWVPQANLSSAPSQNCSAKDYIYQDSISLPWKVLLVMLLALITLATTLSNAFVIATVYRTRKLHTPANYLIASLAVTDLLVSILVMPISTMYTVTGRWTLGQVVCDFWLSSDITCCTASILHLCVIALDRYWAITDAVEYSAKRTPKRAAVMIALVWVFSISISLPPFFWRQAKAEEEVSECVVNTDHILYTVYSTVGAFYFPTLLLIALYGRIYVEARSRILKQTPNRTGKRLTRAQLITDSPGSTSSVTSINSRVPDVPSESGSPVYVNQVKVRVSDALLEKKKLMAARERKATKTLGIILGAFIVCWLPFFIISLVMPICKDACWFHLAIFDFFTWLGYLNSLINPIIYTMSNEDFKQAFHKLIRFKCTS
5-hydroxytryptamine receptor 1D, sequence (P28221 whole entry): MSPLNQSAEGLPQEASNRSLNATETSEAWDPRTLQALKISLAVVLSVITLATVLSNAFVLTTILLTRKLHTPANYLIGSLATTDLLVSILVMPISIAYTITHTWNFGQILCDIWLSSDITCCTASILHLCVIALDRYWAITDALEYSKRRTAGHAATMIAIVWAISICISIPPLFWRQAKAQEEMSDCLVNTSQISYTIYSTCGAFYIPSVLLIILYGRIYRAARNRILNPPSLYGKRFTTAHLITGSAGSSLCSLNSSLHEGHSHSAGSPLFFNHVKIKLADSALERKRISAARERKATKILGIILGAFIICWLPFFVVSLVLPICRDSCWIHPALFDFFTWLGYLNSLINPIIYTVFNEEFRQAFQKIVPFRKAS
5-hydroxytryptamine receptor 2A, sequence (P28223 whole entry): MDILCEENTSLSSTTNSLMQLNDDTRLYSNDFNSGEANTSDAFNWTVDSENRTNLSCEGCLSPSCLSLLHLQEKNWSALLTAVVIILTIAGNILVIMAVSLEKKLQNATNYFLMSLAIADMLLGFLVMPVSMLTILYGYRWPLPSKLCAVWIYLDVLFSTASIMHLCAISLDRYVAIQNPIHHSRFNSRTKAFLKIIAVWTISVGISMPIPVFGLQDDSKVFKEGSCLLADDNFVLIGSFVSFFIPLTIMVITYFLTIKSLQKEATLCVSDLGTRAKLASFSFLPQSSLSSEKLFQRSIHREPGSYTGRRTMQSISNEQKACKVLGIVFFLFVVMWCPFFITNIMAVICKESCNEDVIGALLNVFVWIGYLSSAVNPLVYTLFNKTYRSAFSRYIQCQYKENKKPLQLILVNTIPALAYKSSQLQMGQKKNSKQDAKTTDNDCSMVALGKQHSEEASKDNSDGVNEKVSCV
5-hydroxytryptamine receptor 1E, sequence (P28566 whole entry): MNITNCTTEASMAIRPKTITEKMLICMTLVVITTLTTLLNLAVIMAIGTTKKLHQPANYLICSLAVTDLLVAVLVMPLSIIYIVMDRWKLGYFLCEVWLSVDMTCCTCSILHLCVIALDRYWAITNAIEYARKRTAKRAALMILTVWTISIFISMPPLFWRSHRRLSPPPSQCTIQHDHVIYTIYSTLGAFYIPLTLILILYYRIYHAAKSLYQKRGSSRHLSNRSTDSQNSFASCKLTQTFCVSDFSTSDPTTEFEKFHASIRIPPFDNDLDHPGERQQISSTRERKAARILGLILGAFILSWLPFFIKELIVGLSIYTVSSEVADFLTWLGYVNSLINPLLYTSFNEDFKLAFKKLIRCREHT
5-hydroxytryptamine receptor 4, sequence (Q13639 whole entry): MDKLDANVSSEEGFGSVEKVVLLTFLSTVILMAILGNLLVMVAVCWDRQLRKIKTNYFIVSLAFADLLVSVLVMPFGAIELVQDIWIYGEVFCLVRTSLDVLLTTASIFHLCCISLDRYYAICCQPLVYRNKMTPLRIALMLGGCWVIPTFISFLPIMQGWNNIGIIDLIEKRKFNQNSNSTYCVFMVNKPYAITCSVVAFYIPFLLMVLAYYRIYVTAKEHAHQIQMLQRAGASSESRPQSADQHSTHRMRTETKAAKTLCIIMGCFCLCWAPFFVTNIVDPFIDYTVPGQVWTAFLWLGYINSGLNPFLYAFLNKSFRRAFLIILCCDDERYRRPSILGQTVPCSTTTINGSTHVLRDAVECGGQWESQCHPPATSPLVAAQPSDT
D(3) dopamine receptor, sequence (P35462 whole entry, the tested form may be a part): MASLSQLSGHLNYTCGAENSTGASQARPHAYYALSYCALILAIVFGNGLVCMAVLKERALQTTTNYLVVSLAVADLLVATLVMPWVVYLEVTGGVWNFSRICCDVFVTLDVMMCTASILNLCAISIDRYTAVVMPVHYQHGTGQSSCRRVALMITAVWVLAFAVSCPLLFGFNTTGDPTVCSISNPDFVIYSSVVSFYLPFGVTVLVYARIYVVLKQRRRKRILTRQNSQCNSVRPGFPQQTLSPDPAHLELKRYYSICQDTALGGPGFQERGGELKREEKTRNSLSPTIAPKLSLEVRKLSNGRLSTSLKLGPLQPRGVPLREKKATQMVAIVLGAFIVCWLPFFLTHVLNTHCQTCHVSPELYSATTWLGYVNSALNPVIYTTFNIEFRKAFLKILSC
5-hydroxytryptamine receptor 2B, sequence (P41595 whole entry): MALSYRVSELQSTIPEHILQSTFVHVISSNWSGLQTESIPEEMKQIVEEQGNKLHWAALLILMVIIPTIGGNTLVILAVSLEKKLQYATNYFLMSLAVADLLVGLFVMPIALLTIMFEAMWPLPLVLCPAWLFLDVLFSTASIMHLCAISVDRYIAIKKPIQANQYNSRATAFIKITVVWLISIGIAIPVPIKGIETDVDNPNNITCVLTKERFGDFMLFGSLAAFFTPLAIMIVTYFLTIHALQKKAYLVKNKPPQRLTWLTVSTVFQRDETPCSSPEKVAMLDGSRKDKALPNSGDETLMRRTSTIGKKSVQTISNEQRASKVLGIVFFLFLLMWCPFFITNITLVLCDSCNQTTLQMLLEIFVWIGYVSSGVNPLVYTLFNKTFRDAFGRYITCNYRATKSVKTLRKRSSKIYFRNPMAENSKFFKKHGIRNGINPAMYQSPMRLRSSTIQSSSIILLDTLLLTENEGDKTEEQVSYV

COc1ccc(S(=O)(=O)N2c3ccccc3CC2(C)C)cc1N1CCNCC1
Ki [1]: 0.794 nM

COc1ccc(S(=O)(=O)N2CCCc3c(Cl)cc(Cl)cc32)cc1N1CCNCC1
Ki [1]: 0.794 nM

COc1ccc(S(=O)(=O)N2CCCc3cc(Br)ccc32)cc1N1CCNCC1
Ki [1]: 3.16 nM

COc1ccc(S(=O)(=O)Nc2cc(Br)cc(Cl)c2Br)cc1N1CCNCC1
Ki [1]: 3.98 nM

COc1ccc(S(=O)(=O)Nc2cc(I)ccc2C)cc1N1CCNCC1
Ki [1]: 0.794 nM

COc1ccc(S(=O)(=O)Nc2cc([N+](=O)[O-])ccc2C)cc1N1CCNCC1
Ki [1]: 20 nM

COc1ccc(Cl)cc1NS(=O)(=O)c1ccc(OC)c(N2CCNCC2)c1
Ki [1]: 1.26 nM

COc1ccc(S(=O)(=O)Nc2cc(Br)ccc2Br)cc1N1CCNCC1
Ki (D(2) dopamine receptor): > 10000 nM | Ki [2]: > 10000 nM | Ki [3]: > 2000 nM | Ki [4]: 3160 nM | Distribution ratio (Rattus norvegicus): 0.38 | Ki [5]: > 5010 nM | Ki (D(3) dopamine receptor): > 5010 nM | clearance [6]: 43 mL/min/kg | Ki [7]: > 5010 nM | Ki [8]: > 1580 nM | Ki [9]: > 3160 nM | Ki [10]: > 10000 nM | Ki [11]: > 3160 nM | Ki [1]: 1 nM | Ki [12]: > 10000 nM | bioavailability [13]: 20%

COc1ccc(S(=O)(=O)Nc2cccc(Br)c2)cc1N1CCNCC1
Ki [1]: 1.26 nM

COc1ccc(S(=O)(=O)Nc2ccc(Cl)c(Cl)c2)cc1N1CCNCC1
Ki [1]: 2.51 nM

COc1ccc(S(=O)(=O)Nc2cc(Br)cc(F)c2Cl)cc1N1CCNCC1
Ki [1]: 3.16 nM

COc1ccc(S(=O)(=O)Nc2cc(Br)cc(Br)c2Br)cc1N1CCNCC1
Ki [1]: 2.51 nM

COc1ccc(S(=O)(=O)Nc2ccccc2C(C)C)cc1N1CCNCC1
clearance [6]: 52 mL/min/kg | Ki [1]: 1 nM

COc1ccc(S(=O)(=O)Nc2cc(Br)cc(Br)c2Cl)cc1N1CCNCC1
Ki [1]: 2.51 nM

COc1ccc(S(=O)(=O)Nc2cc(Cl)cc(Cl)c2Br)cc1N1CCNCC1
Ki [1]: 3.16 nM

COc1ccc(S(=O)(=O)Nc2ccccc2Br)cc1N1CCNCC1
Distribution ratio (Rattus norvegicus): 0.24 | clearance [6]: 60 mL/min/kg | Ki [1]: 1.58 nM

COc1ccc(S(=O)(=O)N2CCc3cc(C)c(C(F)(F)F)cc32)cc1N1CCNCC1
Distribution ratio (Rattus norvegicus): 0.41 | clearance [6]: 73 mL/min/kg | Ki [1]: 3.98 nM

COc1ccc(S(=O)(=O)Nc2cc(Br)cc(Br)c2)cc1N1CCNCC1
Ki [1]: 0.501 nM

COc1cc(Cl)c(C)cc1NS(=O)(=O)c1ccc(OC)c(N2CCNCC2)c1
Ki [1]: 2 nM
